Experimental data: ChEMBL document CHEMBL1126621 (J Med Chem, 1993)
Bridge positions count the residues as written; N and C are the ends. Square brackets hold non-standard residues; d marks the D form. Peptide text beside a SMILES is read from it. Pen = CC(C)(S)[C@H](N)C(=O)O

Experiments:
Mu-type opioid receptor = Mu-type opioid receptor (Cavia porcellus, UniProt P97266); assay: Inhibition of [3H]PL-17 binding to mu opioid receptor of guinea pig brain homogenate
[1] = target: T1, Kappa-type opioid receptor (Cavia porcellus, UniProt P41144); assay: (§1) Inhibition of [3H]U-69593 binding to kappa opioid receptor of guinea pig brain homogenate
Procedure, shortened: (§2)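 Adult male Hartley guinea pig whole-brain membranes in 50 mM Tris-HCl pH 7.4, preincubated 25 °C 30 min to strip endogenous peptides. Assay buffer: Tris with BSA, bestatin, bacitracin, captopril, PMSF. Ten concentrations over 800-fold range, duplicate tubes. 10 μM naltrexone defined nonspecific binding. 25 °C for 3 h, then PEI-treated GF/B filtration and scintillation counting. One/two-site nonlinear regression or logistic fit. ≥3 independent runs, mean ± SEM.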

[2] = target: Delta-type opioid receptor (Mus musculus, UniProt P32300); assay: Inhibition of delta-selective antagonist binding to opioid receptor of mouse vas dferens
Procedure, shortened: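 Mouse vas deferens at 500 mg tension in Mg-free Krebs, 37 °C, 95% O2/5% CO2. Field-stimulated with 2-ms supramaximal pulses; isometric contractions recorded. Cumulative concentration-response. At least 2 assays in duplicate.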

[3] = Relative affinity for delta and kappa opioid receptors of guinea pig brain homogenate; details: Cavia porcellus
[4] = target: T1, Kappa-type opioid receptor; assay: as §1; remark: listed apart in the source
Procedure, shortened: as §2, with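 “PMSF. Radioligand: [3H]DPDPE 1.0 nM (δ) or [3H]U-69,593 0.75 nM (κ).” for “PMSF.”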

T1 sequence (P41144 whole entry): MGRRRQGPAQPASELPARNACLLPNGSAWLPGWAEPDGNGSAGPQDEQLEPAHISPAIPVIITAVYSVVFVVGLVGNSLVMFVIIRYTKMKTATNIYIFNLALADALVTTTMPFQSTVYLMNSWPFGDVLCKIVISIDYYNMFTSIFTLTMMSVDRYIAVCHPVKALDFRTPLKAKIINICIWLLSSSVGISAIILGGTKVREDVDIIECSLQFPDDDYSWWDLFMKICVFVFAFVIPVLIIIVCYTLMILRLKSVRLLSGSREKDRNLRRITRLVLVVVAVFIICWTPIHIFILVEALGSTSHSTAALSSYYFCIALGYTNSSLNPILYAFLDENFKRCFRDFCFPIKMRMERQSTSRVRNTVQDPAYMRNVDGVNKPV
Sequence of Mu-type opioid receptor (P97266 whole entry): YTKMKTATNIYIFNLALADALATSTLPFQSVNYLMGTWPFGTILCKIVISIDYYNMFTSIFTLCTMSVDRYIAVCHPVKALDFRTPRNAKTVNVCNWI
Sequence of Delta-type opioid receptor (P32300 whole entry): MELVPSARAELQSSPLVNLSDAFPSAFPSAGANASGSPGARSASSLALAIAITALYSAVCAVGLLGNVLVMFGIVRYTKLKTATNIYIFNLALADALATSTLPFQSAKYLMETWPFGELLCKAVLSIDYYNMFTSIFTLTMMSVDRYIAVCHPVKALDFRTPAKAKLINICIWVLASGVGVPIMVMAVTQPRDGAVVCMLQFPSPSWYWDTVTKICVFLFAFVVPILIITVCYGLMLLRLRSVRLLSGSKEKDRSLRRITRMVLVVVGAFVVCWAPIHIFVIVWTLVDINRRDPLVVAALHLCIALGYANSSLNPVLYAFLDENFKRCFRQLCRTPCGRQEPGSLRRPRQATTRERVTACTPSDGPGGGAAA

Row | SMILES | IC50 (Mu-type opioid receptor) | IC50 [1] | IC50 [2] | Selectivity [3] | IC50 [4]
1 | CC[C@H](C)[C@@H]1NC(=O)[C@H](CCCNC(=N)N)NC(=O)[C@H](CCCNC(=N)N)NC(=O)[C@@H](NC(=O)[C@H](Cc2ccccc2)NC(=O)CNC(=O)CNC(=O)[C@@H](N)Cc2ccccc2)CSSC[C@@H](C(N)=O)NC(=O)[C@@H]2CCCN2C(=O)[C@H](CCCNC(=N)N)NC1=O (H-FGGFCRRIRPC-NH2; disulfide 5-11) | 61.2 nM | 15.1 nM | > 3000 nM |  | 
2 | CC[C@H](C)[C@H]1NC(=O)[C@H](CCCN=C(N)N)NC(=O)[C@@H](CCCN=C(N)N)NC(=O)[C@H](NC(=O)[C@H](Cc2ccccc2)NC(=O)CNC(=O)CNC(=O)[C@@H](N)Cc2ccc(O)cc2)C(C)(C)SSC[C@H](C(=O)O)NC(=O)[C@H]2CCCN2C(=O)[C@H](CCCN=C(N)N)NC1=O |  |  |  | 165 | 
3 | CC[C@H](C)[C@H]1NC(=O)[C@H](CCCN=C(N)N)NC(=O)[C@@H](CCCN=C(N)N)NC(=O)[C@H](NC(=O)[C@H](Cc2ccccc2)NC(=O)CNC(=O)CNC(=O)[C@@H](N)Cc2ccc(O)cc2)CSSC[C@H](C(=O)N[C@H](CCCN=C(N)N)C(=O)N[C@H](CCCCN)C(=O)O)NC1=O |  |  |  | 43 | 
4 | CC(C)C[C@H](NC(=O)[C@H](Cc1ccccc1)NC(=O)CNC(=O)CNC(=O)[C@@H](N)Cc1ccc(O)cc1)C(=O)N[C@@H](CCCNC(=N)N)C(=O)N[C@@H](CCCNC(=N)N)C(=O)N[C@@H]1CSSC[C@H](C(=O)N[C@@H](CCCCN)C(N)=O)NC(=O)[C@H](CCCCN)NC(=O)[C@@H]2CCCN2C(=O)[C@H](CCCNC(=N)N)NC1=O | 0.674 nM | 0.116 nM | 25.3 nM |  | 
5 | CC[C@H](C)[C@@H]1NC(=O)[C@H](CCCN=C(N)N)NC(=O)[C@H](CCCN=C(N)N)NC(=O)[C@@H](NC(=O)[C@H](Cc2ccccc2)NC(=O)CNC(=O)CNC(=O)[C@@H](N)Cc2ccc(O)cc2)C(C)(C)SSC[C@@H](C(N)=O)NC(=O)[C@@H]2CCCN2C(=O)[C@H](CCCN=C(N)N)NC1=O (H-YGGF[Pen]RRIRPC-NH2; disulfide 5-11) | 1.26 nM | 0.522 nM | > 6000 nM |  | 
6 | CC[C@H](C)[C@H]1NC(=O)[C@H](CCCN=C(N)N)NC(=O)[C@@H](CCCN=C(N)N)NC(=O)[C@H](NC(=O)[C@H](Cc2ccccc2)NC(=O)CNC(=O)[C@@H](C)NC(=O)[C@@H](N)Cc2ccc(O)cc2)CSSC[C@H](C(=O)O)NC(=O)[C@H]2CCCN2C(=O)[C@H](CCCN=C(N)N)NC1=O |  |  |  | 1.3 | 
7 | CC(C)C[C@H](NC(=O)[C@H](Cc1ccccc1)NC(=O)CNC(=O)CNC(=O)[C@@H](N)Cc1ccc(O)cc1)C(=O)N[C@@H](CCCN=C(N)N)C(=O)N[C@@H](CCCN=C(N)N)C(=O)N[C@H]1CSSC[C@H](C(=O)O)NC(=O)[C@@H](CC(C)C)NC(=O)[C@H](CCCCN)NC(=O)[C@H]2CCCN2C(=O)[C@H](CCCN=C(N)N)NC1=O |  |  |  | 55 | 
8 | CC[C@H](C)[C@@H]1NC(=O)[C@H](CCCNC(=N)N)NC(=O)[C@H](CCCNC(=N)N)NC(=O)[C@@H](NC(=O)[C@H](Cc2ccccc2)NC(=O)CNC(=O)CNC(=O)[C@@H](N)Cc2ccc(O)cc2)CSSC[C@@H](C(N)=O)NC(=O)[C@H](CC(C)C)NC(=O)[C@H](CCCCN)NC(=O)[C@H]2CCCN2C(=O)[C@H](CCCNC(=N)N)NC1=O | 2.48 nM | 0.21 nM | 4100 nM |  | 
9 | CC[C@H](C)[C@@H]1NC(=O)[C@H](CCCN=C(N)N)NC(=O)[C@H](CCCN=C(N)N)NC(=O)[C@@H](NC(=O)[C@H](Cc2ccccc2)NC(=O)CNC(=O)CNC(=O)[C@@H](N)Cc2ccc(O)cc2)CSSC[C@@H](C(=O)N[C@@H](CCCN=C(N)N)C(=O)N[C@@H](CCCCN)C(N)=O)NC1=O (H-YGGFCRRICRK-NH2; disulfide 5-9) | 5.81 nM |  | 6260 nM |  | 0.42 nM
10 | CC(C)C[C@H](NC(=O)[C@H](Cc1ccccc1)NC(=O)CNC(=O)CNC(=O)[C@@H](N)Cc1ccc(O)cc1)C(=O)N[C@@H](CCCN=C(N)N)C(=O)N[C@@H](CCCN=C(N)N)C(=O)N[C@H]1CSSC[C@H](C(N)=O)NC(=O)[C@H](CC(C)C)NC(=O)[C@H](CCCCN)NC(=O)[C@@H]2CCCN2C(=O)[C@H](CCCN=C(N)N)NC1=O | 0.38 nM | 0.035 nM | 9.17 nM |  | 
11 | CC[C@H](C)[C@@H]1NC(=O)[C@H](CCCN=C(N)N)NC(=O)[C@H](CCCN=C(N)N)NC(=O)[C@@H](NC(=O)[C@H](Cc2ccccc2)NC(=O)CNC(=O)[C@@H](C)NC(=O)[C@@H](N)Cc2ccc(O)cc2)CSSC[C@@H](C(N)=O)NC(=O)[C@@H]2CCCN2C(=O)[C@H](CCCN=C(N)N)NC1=O | 9.69 nM | 81.2 nM | > 6000 nM |  | 
12 | CC[C@H](C)[C@@H]1NC(=O)[C@@H](CCCN=C(N)N)NC(=O)[C@H](CCCN=C(N)N)NC(=O)[C@H](NC(=O)[C@H](Cc2ccccc2)NC(=O)CNC(=O)CNC(=O)[C@@H](N)Cc2ccc(O)cc2)CSSC[C@H](C(=O)N[C@@H](CCCCN)C(=O)O)NC(=O)[C@@H](CCCN=C(N)N)NC1=O |  |  |  | 139 | 
13 | CC(C)C[C@H](NC(=O)[C@H](Cc1ccccc1)NC(=O)CNC(=O)CNC(=O)[C@@H](N)Cc1ccc(O)cc1)C(=O)N[C@@H](CCCN=C(N)N)C(=O)N[C@@H](CCCN=C(N)N)C(=O)N[C@@H]1CSSC[C@@H](C(=O)N[C@@H](CCCCN)C(=O)O)NC(=O)[C@@H](CCCCN)NC(=O)[C@@H]2CCCN2C(=O)[C@@H](CCCN=C(N)N)NC1=O |  |  |  | 56 | 
14 | CC[C@H](C)[C@H]1NC(=O)[C@H](CCCN=C(N)N)NC(=O)[C@@H](NC(=O)[C@H](CC(C)C)NC(=O)[C@H](Cc2ccccc2)NC(=O)CNC(=O)CNC(=O)[C@@H](N)Cc2ccc(O)cc2)CSSC[C@@H](C(=O)N[C@@H](CCCCN)C(=O)O)NC(=O)[C@H](CCCN=C(N)N)NC1=O |  |  |  | 10 | 
15 | CC[C@H](C)[C@@H]1NC(=O)[C@H](CCCN=C(N)N)NC(=O)[C@H](CCCN=C(N)N)NC(=O)[C@@H](NC(=O)[C@H](Cc2ccccc2)NC(=O)CNC(=O)CNC(=O)[C@@H](N)Cc2ccc(O)cc2)CSSC[C@@H](C(=O)N2CCC[C@H]2C(=O)N[C@@H](CCCCN)C(N)=O)NC1=O (H-YGGFCRRICPK-NH2; disulfide 5-9) | 6.43 nM | 0.868 nM | > 3000 nM |  | 
16 | CC[C@H](C)[C@@H]1NC(=O)[C@H](CCCN=C(N)N)NC(=O)[C@H](CCCN=C(N)N)NC(=O)[C@@H](NC(=O)[C@H](Cc2ccccc2)NC(=O)CNC(=O)CNC(=O)[C@@H](N)Cc2ccc(O)cc2)CSSC[C@@H](C(=O)N[C@@H](CCCCN)C(N)=O)NC(=O)[C@H](CCCN=C(N)N)NC1=O (H-YGGFCRRIRCK-NH2; disulfide 5-10) | 4.26 nM | 0.593 nM | > 3000 nM |  | 
17 | CC[C@H](C)[C@@H]1NC(=O)[C@H](CCCNC(=N)N)NC(=O)[C@@H](NC(=O)[C@H](CC(C)C)NC(=O)[C@H](Cc2ccccc2)NC(=O)CNC(=O)CNC(=O)[C@@H](N)Cc2ccc(O)cc2)CSSC[C@@H](C(=O)N[C@@H](CCCCN)C(N)=O)NC(=O)[C@H](CCCNC(=N)N)NC1=O (H-YGGFLCRIRCK-NH2; disulfide 6-10) | 0.091 nM | 0.047 nM | 92.6 nM |  | 
18 | CC[C@H](C)[C@H]1NC(=O)[C@H](CCCN=C(N)N)NC(=O)[C@@H](CCCN=C(N)N)NC(=O)[C@H](NC(=O)[C@H](Cc2ccccc2)NC(=O)CNC(=O)CNC(=O)[C@@H](N)Cc2ccccc2)CSSC[C@H](C(=O)O)NC(=O)[C@H]2CCCN2C(=O)[C@H](CCCN=C(N)N)NC1=O |  |  |  | 26 | 
19 | CC[C@H](C)[C@H]1NC(=O)[C@H](CCCN=C(N)N)NC(=O)[C@@H](CCCN=C(N)N)NC(=O)[C@H](NC(=O)[C@H](Cc2ccccc2)NC(=O)CNC(=O)CNC(=O)[C@@H](N)Cc2ccc(O)cc2)CSSC[C@H](C(=O)O)NC(=O)[C@@H](CC(C)C)NC(=O)[C@H](CCCCN)NC(=O)C2CCCN2C(=O)[C@H](CCCN=C(N)N)NC1=O (stereo in doubt) |  |  |  | 46 | 
20 | CC[C@H](C)[C@H]1NC(=O)[C@H](CCCN=C(N)N)NC(=O)[C@@H](CCCN=C(N)N)NC(=O)[C@H](NC(=O)[C@H](Cc2ccccc2)NC(=O)CNC(=O)CNC(=O)[C@@H](N)Cc2ccc(O)cc2)CSSC[C@H](C(=O)N2CCC[C@@H]2C(=O)N[C@H](CCCCN)C(=O)O)NC1=O |  |  |  | 36 | 
